# Measurements: ChEMBL document CHEMBL1268917, “Synthesis and biological evaluation of radio-iodinated benzimidazoles as SPECT imaging agents for NR2B subtype of NMDA receptor” (Bioorg Med Chem, 2010)
# Legend:
# Stomach [1] = experiment: Biodistribution in ddY mouse stomach assessed per gram of tissue at 14.8 kBq, iv after 180 mins; assay type: ADME, organism-based; details: in vivo, 3 h
# Outline: (§1)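 Radioiodinated tracer (14.8 kBq) injected via tail vein into male ddY mice (6 weeks, 30–35 g). Organs removed at set times after injection, weighed and gamma-counted; uptake expressed as % injected dose per gram tissue, mean ± SD, n = 5–6.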
# Blood [2] = experiment: Biodistribution in ddY mouse blood assessed per gram of tissue at 14.8 kBq, iv after 180 mins; assay type: ADME, organism-based; details: in vivo, 3 h
# Outline: (§2)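 Killed at set times after injection; organs and blood removed, weighed, gamma counted. Data as % injected dose per gram tissue, mean SD, n = 5–6.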
# Pancreas [3] = experiment: Biodistribution in ddY mouse pancreas assessed per gram of tissue at 14.8 kBq, iv after 0.5 mins; assay type: ADME, organism-based; details: in vivo; outline: as §1
# Brain [4] = experiment: Biodistribution in ddY mouse brain assessed per gram of tissue at 14.8 kBq, iv after 60 mins; assay type: ADME, organism-based; details: in vivo, 1 h; outline: as §2
# Blood [5] = experiment: Biodistribution in ddY mouse blood assessed per gram of tissue at 148 kBq, iv after 180 mins in presence of 50 mg/kg, iv of cyclosporin A administered 30 mins before compound challenge (reference value: 0.78 +/- 0.27 %); assay type: ADME, organism-based; set-up: dose 50 mg/kg, route intravenous; details: in vivo, 3 h
# Heart [6] = experiment: Biodistribution in ddY mouse heart assessed per gram of tissue at 14.8 kBq, iv after 0.5 mins; assay type: ADME, organism-based; details: in vivo; outline: as §2
# Stomach [7] = experiment: Biodistribution in ddY mouse stomach assessed per gram of tissue at 14.8 kBq, iv after 30 mins; assay type: ADME, organism-based; details: in vivo, 0.5 h; outline: as §1
# Intestine [8] = experiment: Biodistribution in ddY mouse intestine assessed per gram of tissue at 14.8 kBq, iv after 30 mins; assay type: ADME, organism-based; details: in vivo, 0.5 h; outline: as §2
# Pancreas [9] = experiment: Biodistribution in ddY mouse pancreas assessed per gram of tissue at 14.8 kBq, iv after 180 mins; assay type: ADME, organism-based; details: in vivo, 3 h; outline: as §1
# Pancreas [10] = experiment: Biodistribution in ddY mouse pancreas assessed per gram of tissue at 14.8 kBq, iv after 30 mins; assay type: ADME, organism-based; details: in vivo, 0.5 h; outline: as §1
# Brain [11] = experiment: Biodistribution in ddY mouse brain assessed per gram of tissue at 14.8 kBq, iv after 0.5 mins; assay type: ADME, organism-based; details: in vivo; outline: as §2
# Stomach [12] = experiment: Biodistribution in ddY mouse stomach assessed per gram of tissue at 14.8 kBq, iv after 360 mins; assay type: ADME, organism-based; details: in vivo, 6 h; outline: as §1
# Brain [13] = experiment: Biodistribution in ddY mouse brain assessed per gram of tissue at 148 kBq, iv after 180 mins in presence of 50 mg/kg, iv of cyclosporin A administered 30 mins before compound challenge (reference value: 0.50 +/- 0.04 %); assay type: ADME, organism-based; set-up: dose 50 mg/kg, route intravenous; details: in vivo, 3 h
# Kidney [14] = experiment: Biodistribution in ddY mouse kidney assessed per gram of tissue at 148 kBq, iv after 180 mins in presence of 200 mg/kg, iv of probenecid administered 30 mins before compound challenge (reference value: 6.29 +/- 1.47 %); details: in vivo, 3 h
# Kidney [15] = experiment: Biodistribution in ddY mouse kidney assessed per gram of tissue at 14.8 kBq, iv after 180 mins; assay type: ADME, organism-based; details: in vivo, 3 h; outline: as §2
# Lung [16] = experiment: Biodistribution in ddY mouse lung assessed per gram of tissue at 14.8 kBq, iv after 180 mins; assay type: ADME, organism-based; details: in vivo, 3 h; outline: as §1
# Liver [17] = experiment: Biodistribution in ddY mouse liver assessed per gram of tissue at 14.8 kBq, iv after 180 mins; assay type: ADME, organism-based; details: in vivo, 3 h; outline: as §2
# Brain [18] = experiment: Biodistribution in ddY mouse brain assessed per gram of tissue at 14.8 kBq, iv after 360 mins; assay type: ADME, organism-based; details: in vivo, 6 h; outline: as §2
# Spleen [19] = experiment: Biodistribution in ddY mouse spleen assessed per gram of tissue at 14.8 kBq, iv after 5 mins; assay type: ADME, organism-based; details: in vivo; outline: as §1
# Kidney [20] = experiment: Biodistribution in ddY mouse kidney assessed per gram of tissue at 14.8 kBq, iv after 0.5 mins; assay type: ADME, organism-based; details: in vivo; outline: as §2
# Spleen [21] = experiment: Biodistribution in ddY mouse spleen assessed per gram of tissue at 14.8 kBq, iv after 360 mins; assay type: ADME, organism-based; details: in vivo, 6 h; outline: as §1
# Stomach [22] = experiment: Biodistribution in ddY mouse stomach assessed per gram of tissue at 14.8 kBq, iv after 60 mins; assay type: ADME, organism-based; details: in vivo, 1 h; outline: as §1
# Stomach [23] = experiment: Biodistribution in ddY mouse stomach assessed per gram of tissue at 14.8 kBq, iv after 5 mins; assay type: ADME, organism-based; details: in vivo; outline: as §1
# Spleen [24] = experiment: Biodistribution in ddY mouse spleen assessed per gram of tissue at 14.8 kBq, iv after 30 mins; assay type: ADME, organism-based; details: in vivo, 0.5 h; outline: as §1
# Pancreas [25] = experiment: Biodistribution in ddY mouse pancreas assessed per gram of tissue at 14.8 kBq, iv after 5 mins; assay type: ADME, organism-based; details: in vivo; outline: as §1
# Intestine [26] = experiment: Biodistribution in ddY mouse intestine assessed per gram of tissue at 14.8 kBq, iv after 5 mins; assay type: ADME, organism-based; details: in vivo; outline: as §2
# Blood [27] = experiment: Biodistribution in ddY mouse blood assessed per gram of tissue at 14.8 kBq, iv after 5 mins; assay type: ADME, organism-based; details: in vivo; outline: as §2
# Heart [28] = experiment: Biodistribution in ddY mouse heart assessed per gram of tissue at 14.8 kBq, iv after 60 mins; assay type: ADME, organism-based; details: in vivo, 1 h; outline: as §2
# Lung [29] = experiment: Biodistribution in ddY mouse lung assessed per gram of tissue at 14.8 kBq, iv after 60 mins; assay type: ADME, organism-based; details: in vivo, 1 h; outline: as §1
# Liver [30] = experiment: Biodistribution in ddY mouse liver assessed per gram of tissue at 14.8 kBq, iv after 30 mins; assay type: ADME, organism-based; details: in vivo, 0.5 h; outline: as §2
# Liver [31] = experiment: Biodistribution in ddY mouse liver assessed per gram of tissue at 14.8 kBq, iv after 360 mins; assay type: ADME, organism-based; details: in vivo, 6 h; outline: as §2
# Brain [32] = experiment: Biodistribution in ddY mouse brain assessed per gram of tissue at 14.8 kBq, iv after 180 mins; assay type: ADME, organism-based; details: in vivo, 3 h; outline: as §2
# Intestine [33] = experiment: Biodistribution in ddY mouse intestine assessed per gram of tissue at 14.8 kBq, iv after 60 mins; assay type: ADME, organism-based; details: in vivo, 1 h; outline: as §2
# Intestine [34] = experiment: Biodistribution in ddY mouse intestine assessed per gram of tissue at 14.8 kBq, iv after 0.5 mins; assay type: ADME, organism-based; details: in vivo; outline: as §2
# Pancreas [35] = experiment: Biodistribution in ddY mouse pancreas assessed per gram of tissue at 14.8 kBq, iv after 60 mins; assay type: ADME, organism-based; details: in vivo, 1 h; outline: as §1
# Lung [36] = experiment: Biodistribution in ddY mouse lung assessed per gram of tissue at 14.8 kBq, iv after 0.5 mins; assay type: ADME, organism-based; details: in vivo; outline: as §1
# Lung [37] = experiment: Biodistribution in ddY mouse lung assessed per gram of tissue at 14.8 kBq, iv after 360 mins; assay type: ADME, organism-based; details: in vivo, 6 h; outline: as §1
# Kidney [38] = experiment: Biodistribution in ddY mouse kidney assessed per gram of tissue at 14.8 kBq, iv after 60 mins; assay type: ADME, organism-based; details: in vivo, 1 h; outline: as §2
# Lung [39] = experiment: Biodistribution in ddY mouse lung assessed per gram of tissue at 14.8 kBq, iv after 30 mins; assay type: ADME, organism-based; details: in vivo, 0.5 h; outline: as §1
# Blood [40] = experiment: Biodistribution in ddY mouse blood assessed per gram of tissue at 148 kBq, iv after 180 mins in presence of 200 mg/kg, iv of probenecid administered 30 mins before compound challenge (reference value: 0.46 +/- 0.07 %); assay type: ADME, organism-based; set-up: dose 200 mg/kg, route intravenous; details: in vivo, 3 h
# Blood [41] = experiment: Biodistribution in ddY mouse blood assessed per gram of tissue at 14.8 kBq, iv after 0.5 mins; assay type: ADME, organism-based; details: in vivo; outline: as §2
# Kidney [42] = experiment: Biodistribution in ddY mouse kidney assessed per gram of tissue at 14.8 kBq, iv after 360 mins; assay type: ADME, organism-based; details: in vivo, 6 h; outline: as §2
# Heart [43] = experiment: Biodistribution in ddY mouse heart assessed per gram of tissue at 14.8 kBq, iv after 360 mins; assay type: ADME, organism-based; details: in vivo, 6 h; outline: as §2
# Blood [44] = experiment: Biodistribution in ddY mouse blood assessed per gram of tissue at 14.8 kBq, iv after 30 mins; assay type: ADME, organism-based; details: in vivo, 0.5 h; outline: as §2
# Spleen [45] = experiment: Biodistribution in ddY mouse spleen assessed per gram of tissue at 14.8 kBq, iv after 0.5 mins; assay type: ADME, organism-based; details: in vivo; outline: as §1
smiles,measurement,setting,value
Oc1ccc2nc(CN3CCC(Cc4ccc([125I])cc4)CC3)[nH]c2c1,Drug uptake,Stomach [1],2.51 % ID/g
same,Drug uptake,Blood [2],0.3 % ID/g
same,Drug uptake,Pancreas [3],0.49 % ID/g
same,Drug uptake,Brain [4],0.48 % ID/g
same,Drug uptake,Blood [5],0.52 % ID/g
same,Drug uptake,Heart [6],1.47 % ID/g
same,Drug uptake,Stomach [7],2.54 % ID/g
same,Drug uptake,Intestine [8],2.39 % ID/g
same,Drug uptake,Pancreas [9],6.53 % ID/g
same,Drug uptake,Pancreas [10],6.1 % ID/g
same,Drug uptake,Brain [11],0.21 % ID/g
same,Drug uptake,Stomach [12],2.17 % ID/g
same,Drug uptake,Brain [13],0.66 % ID/g
same,Drug uptake,Kidney [14],4.2 % ID/g
same,Drug uptake,Kidney [15],7.74 % ID/g
same,Drug uptake,Lung [16],4.75 % ID/g
same,Drug uptake,Liver [17],32.22 % ID/g
same,Drug uptake,Brain [18],0.55 % ID/g
same,Drug uptake,Spleen [19],5.66 % ID/g
same,Drug uptake,Kidney [20],5.35 % ID/g
same,Drug uptake,Spleen [21],3.79 % ID/g
same,Drug uptake,Stomach [22],2.16 % ID/g
same,Drug uptake,Stomach [23],1.93 % ID/g
same,Drug uptake,Spleen [24],5.91 % ID/g
same,Drug uptake,Pancreas [25],5.74 % ID/g
same,Drug uptake,Intestine [26],1.83 % ID/g
same,Drug uptake,Blood [27],1.15 % ID/g
same,Drug uptake,Heart [28],1.87 % ID/g
same,Drug uptake,Lung [29],7.54 % ID/g
same,Drug uptake,Liver [30],28.99 % ID/g
same,Drug uptake,Liver [31],30.16 % ID/g
same,Drug uptake,Brain [32],0.56 % ID/g
same,Drug uptake,Intestine [33],2.35 % ID/g
same,Drug uptake,Intestine [34],4.02 % ID/g
same,Drug uptake,Pancreas [35],6.35 % ID/g
same,Drug uptake,Lung [36],6.6 % ID/g
same,Drug uptake,Lung [37],3.44 % ID/g
same,Drug uptake,Kidney [38],10.34 % ID/g
same,Drug uptake,Lung [39],8.16 % ID/g
same,Drug uptake,Blood [40],0.41 % ID/g
same,Drug uptake,Blood [41],3.22 % ID/g
same,Drug uptake,Kidney [42],5.46 % ID/g
same,Drug uptake,Heart [43],1.58 % ID/g
same,Drug uptake,Blood [44],0.67 % ID/g
same,Drug uptake,Spleen [45],0.5 % ID/g
